SUMO HTRF inh: inhibitors of human SUMOylation (UBC9); HTRF SUMOylation assay, SAE1/SAE2 + UBC9, in vitro; inhibition, % at 35 µM; hit rate 0.36% among 290,000; P63279; in the data active = inhibition above about 50%, passing the limit was not always enough
Target sequence (P63279 whole entry, looked up): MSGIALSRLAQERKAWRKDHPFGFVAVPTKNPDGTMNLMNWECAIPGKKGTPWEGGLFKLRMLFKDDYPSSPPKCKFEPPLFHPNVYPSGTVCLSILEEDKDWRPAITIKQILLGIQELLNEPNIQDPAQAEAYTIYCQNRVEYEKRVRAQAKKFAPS
FID counter: counter-screen for HCV NS3 helicase inhibitors: DNA intercalator displacement; DNA fluorescent intercalator displacement, fluorescence; AID 1845; inhibition, % at 7.9 µM; hit rate 0.17% among 290,000; in the data active = inhibition above about 37%;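 note: higher means more ethidium bromide displaced from hairpin DNA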
Mot1-301 SUMO: SUMOylation pathway inhibition by Mot1-301 growth rescue; S. cerevisiae Mot1-301 growth rescue, ATP luminescence, 38.5C; percent above DMSO median, 100 means doubled; growth rescue, % at 18.8 µM; hit rate 1% among 320,000; AID 2716;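 active = every valid replicate shows activation above 250% relative to neutral control wells; inactive = the rest, any valid replicate at or below 250%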
VIM-2 inh: inhibitors of Pseudomonas aeruginosa VIM-2 metallo-beta-lactamase; purified VIM-2, nitrocefin hydrolysis, epi-absorbance fluorescence; inhibition, % at 5.6 µM; hit rate 0.89% among 290,000;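 active = inhibition above the mean of all tested compounds plus 3 SD, cutoff set per screening run, cut at about 7.5% in these data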;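 note: red hydrolysis product quenches plate fluorescence so inhibitors raise well fluorescence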
IMP-1 inh-1: blocks Pseudomonas aeruginosa IMP-1 metallo-beta-lactamase | purified IMP-1, nitrocefin hydrolysis, epi-absorbance fluorescence | AID 1556 | hit rate 0.45% among 290,000 | inhibition, % at 5.6 µM;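 active = inhibition above the mean plus 3 SD of all compounds in the same screening run, cut at about 4.5% in these data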
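System: purified IMP-1; amount: IMP-1 0.2 nM before substrate addition; compound: single dose, 5.6 µM; times: 25 °C, 15 min preincubation, 25 min reaction; signal: Epi-absorbance via hydrolysed-nitrocefin quenching of white-plate fluorescence, 480/530 nm, EDTA stop; benchmarks: DMSO with and without IMP-1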
NALP1 inh: blocks the NALP1 inflammasome reconstituted in yeast. S. cerevisiae NALP1/ASC/caspase-1 growth, X-gal OD620, 72 h. inhibition, % at 10 µM. hit rate 0.61% among 280,000. AID 2071; in the data active = inhibition mostly above about 24%, no sharp cut-off; inactive = mostly below about 32%
IMP-1 inh-2: selectivity counter-screen for VIM-2 inhibitors: IMP-1 metallo-beta-lactamase inhibitors; shares compounds with VIM-2 inh; inhibition, % at 5.6 µM; 1,300 tested, under 10 active; purified IMP-1, nitrocefin hydrolysis, epi-absorbance fluorescence; call rule not given here
VIM-2 FRET inh: VIM-2 FRET inhibition, artifact counter-screen; shares compounds with VIM-2 inh; purified VIM-2, CCF2 FRET substrate hydrolysis; inhibition, % at 5.6 µM; hit rate 23% among 1,300;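 active = inhibition above the mean of all tested compounds plus 3 SD, cut at about 19% in these data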
TEM-1 counter: selectivity counter-screen for VIM-2 inhibitors: E. coli TEM-1 inhibitors | Purified TEM-1, nitrocefin hydrolysis, epi-absorbance fluorescence | shares compounds with VIM-2 inh | hit rate 3% among 1,300 | inhibition, % at 5.6 µM | AID 1866;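 active = inhibition above that campaign's mean inhibition plus 3 SD, cut at about 0.46% in these data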
Target sequence (P62593 whole entry, looked up): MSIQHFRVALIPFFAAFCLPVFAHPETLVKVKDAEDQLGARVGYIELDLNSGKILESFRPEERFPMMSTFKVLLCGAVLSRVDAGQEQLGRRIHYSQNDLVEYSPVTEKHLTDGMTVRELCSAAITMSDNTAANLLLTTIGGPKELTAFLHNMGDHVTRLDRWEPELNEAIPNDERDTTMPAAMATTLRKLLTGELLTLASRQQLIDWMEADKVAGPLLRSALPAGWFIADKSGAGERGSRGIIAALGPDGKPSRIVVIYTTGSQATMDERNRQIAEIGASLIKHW
VIM-2 inh conf: confirmation of P. aeruginosa VIM-2 metallo-beta-lactamase inhibitors | AID 2187 | hit rate 96% among 1,300 | shares compounds with VIM-2 inh | purified VIM-2, nitrocefin hydrolysis, epi-absorbance | inhibition, % at 5.6 µM;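 active = inhibition of the VIM-2 beta-lactamase enzyme above about 11% from the earlier first-round screen, limit read from the data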
Large screens that a line does not name were inactive (follow-up assays come after a bar, where shown). Rows were chosen to be rich in hits. Some 2.9% of all compounds tested hit in one or more screens of this group.

CC1CN(Cc2c(O)ccc3c2oc(=O)c2ccccc23)CC(C)O1 (centres undefined)	VIM-2 inh 14 (no result: NALP1 inh) | IMP-1 inh-2 inactive | VIM-2 FRET inh inactive | TEM-1 counter inactive | VIM-2 inh conf 29
O=C(c1cc(-c2ccc(Cl)cc2Cl)on1)N1CCCC1	none
COC(=O)c1c(NC(=O)C(=O)NCCCN2CCOCC2)sc2c1CCC2	VIM-2 inh 14 | IMP-1 inh-2 inactive | VIM-2 FRET inh inactive | TEM-1 counter inactive | VIM-2 inh conf 25
CN(C)S(=O)(=O)c1ccc(C(=O)NCc2ccc3[nH]c4c(c3c2)CCCC4)cc1	VIM-2 inh 14 | IMP-1 inh-2 inactive | VIM-2 FRET inh 28 | TEM-1 counter inactive | VIM-2 inh conf 25
Cn1c(N)c(C(=O)COC(=O)c2cc(-c3ccco3)nc3ccccc23)c(=O)n(C)c1=O	VIM-2 inh 14 (no result: Mot1-301 SUMO) | IMP-1 inh-2 inactive | VIM-2 FRET inh inactive | TEM-1 counter inactive | VIM-2 inh conf 37
CCOC(=O)c1cnc2c(CC)cccc2c1NCCCN1CCOCC1	FID counter 52, VIM-2 inh 24 | IMP-1 inh-2 inactive | VIM-2 FRET inh inactive | TEM-1 counter inactive | VIM-2 inh conf 33
CCOc1ccc(N(C(C)C(=O)N2CCCCCC2)S(C)(=O)=O)cc1 (centres undefined)	none
C=CCn1c(SCC(C)=O)nc2sc3c(c2c1=O)CCC3	none
O=C(COc1ccc2c3c(c(=O)oc2c1)CCC3)N[C@@H](CSCc1ccccc1)C(=O)O	none
Cc1ccc2nc3c(c(Nc4ccc5c(c4)OCCO5)c2c1)CCC3	VIM-2 inh 16 (no result: Mot1-301 SUMO) | IMP-1 inh-2 inactive | VIM-2 FRET inh inactive | TEM-1 counter inactive | VIM-2 inh conf 30
C=C(C)CSc1cc(C)c(C#N)c2nc3ccccc3n12	VIM-2 inh 17 | IMP-1 inh-2 inactive | VIM-2 FRET inh inactive | TEM-1 counter inactive | VIM-2 inh conf 21
Cc1cc(OCC(=O)NCCN2CCOCC2)c2c(C)c(C)c(=O)oc2c1	VIM-2 inh 19 | IMP-1 inh-2 inactive | VIM-2 FRET inh inactive | TEM-1 counter inactive | VIM-2 inh conf 29
CC1CCCN(c2c3c(nc4ccccc24)CCCC3)C1 (centres undefined)	VIM-2 inh 13 | IMP-1 inh-2 inactive | VIM-2 FRET inh inactive | TEM-1 counter inactive | VIM-2 inh conf 21
O=C(Nc1ccc2nc(-c3cccnc3)[nH]c2c1)c1ccccc1F	VIM-2 inh 49 (no result: Mot1-301 SUMO) | IMP-1 inh-2 inactive | VIM-2 FRET inh inactive | TEM-1 counter inactive | VIM-2 inh conf inactive
COC(=O)c1c(NC(=O)C(=O)NCCCN2CCOCC2)sc2c1CC(C)(C)OC2	VIM-2 inh 13 | IMP-1 inh-2 inactive | VIM-2 FRET inh inactive | TEM-1 counter inactive | VIM-2 inh conf 20
Cc1cccc(NS(=O)(=O)c2c(C)[nH]c(C)c2C(=O)N2CCCC2)c1	none
N#Cc1cccc(Nc2c3c(nc4ccccc24)CCC3)c1	none
O=c1[nH]c2cc3c(cc2cc1CN(Cc1cccnc1)C(=S)NCc1ccco1)OCCO3	VIM-2 inh 18 | IMP-1 inh-2 inactive | VIM-2 FRET inh inactive | TEM-1 counter inactive | VIM-2 inh conf inactive
COC(=O)c1c(C)cc(C)n2c1nc1ccccc12	VIM-2 inh 15 | IMP-1 inh-2 inactive | VIM-2 FRET inh inactive | TEM-1 counter inactive | VIM-2 inh conf 28
Cc1cc(OC(C)C(=O)NCCCn2ccnc2)c2c(C)c(C)c(=O)oc2c1 (centres undefined)	VIM-2 inh 64 | IMP-1 inh-2 inactive | VIM-2 FRET inh inactive | TEM-1 counter inactive | VIM-2 inh conf 74
CCN1CCN(C(=O)c2ccc3c(c2)N(Cc2ccccc2F)C(=O)c2ccccc2S3(=O)=O)CC1	none (no result: Mot1-301 SUMO)
O=C(COc1ccc2c3c(c(=O)oc2c1)CCC3)NCc1cccnc1	VIM-2 inh 17 | IMP-1 inh-2 inactive | VIM-2 FRET inh inactive | TEM-1 counter inactive | VIM-2 inh conf 27
Cc1c(OC(C)C(=O)NCC(O)c2ccccc2)ccc2c3c(c(=O)oc12)CCC3 (centres undefined)	VIM-2 inh 19 | IMP-1 inh-2 inactive | VIM-2 FRET inh inactive | TEM-1 counter inactive | VIM-2 inh conf 24
CCOc1ccc(NC(=O)N2CCCC2C(=O)NCc2ccco2)cc1 (centres undefined)	none
CCN1CCN(CCCNC(=O)c2ccc3c(c2)NC(=O)/C(=C\c2cccc(C)c2)S3)CC1	none
O=C(CSc1ccc(-c2cccs2)nn1)c1cccs1	none
Cc1ccnc(N/C=C(/NC(=O)c2ccccc2)C(=O)N/N=C\c2ccc(Cl)cc2)n1	none (no result: NALP1 inh)
CCN(CC)CCCNc1nc2ccccc2c2nc(-c3ccncc3)nn12	VIM-2 inh 28 | IMP-1 inh-2 inactive | VIM-2 FRET inh inactive | TEM-1 counter inactive | VIM-2 inh conf 37
Cc1ccc2nc3c(c(Nc4ccc(O)cc4)c2c1)CCC3	VIM-2 inh 19 | IMP-1 inh-2 inactive | VIM-2 FRET inh inactive | TEM-1 counter inactive | VIM-2 inh conf 32
O=S(=O)(Cc1ccc(Cl)cc1)NCc1ccc2c(c1)OCO2	none
CN(Cc1ccccc1)C(=O)c1ccc2c(c1)NC(=O)C(N1CCOCC1)S2 (centres undefined)	none (no result: Mot1-301 SUMO)
O=c1c2ccccc2nnn1Cc1nnc(-c2ccccc2Br)o1	VIM-2 inh 17 | IMP-1 inh-2 inactive | VIM-2 FRET inh 21 | TEM-1 counter inactive | VIM-2 inh conf 13
CCOC(=O)C1CCN(C(=O)c2ccc(N(C)S(=O)(=O)c3ccc(OC)cc3)cc2)CC1	none
Clc1cccc(-c2ccc(/C=N/n3cnnc3)o2)c1Cl	VIM-2 inh 29 | IMP-1 inh-2 inactive | VIM-2 FRET inh inactive | TEM-1 counter inactive | VIM-2 inh conf 64
COc1cc2c(cc1OC)CN(C(=O)C1CCCN1S(=O)(=O)c1ccc(C)cc1)CC2 (centres undefined)	none
Cc1cc(=O)oc2c(C)c(OCC(=O)NC3CCN(Cc4ccccc4)CC3)ccc12	VIM-2 inh 13 | IMP-1 inh-2 inactive | VIM-2 FRET inh inactive | TEM-1 counter inactive | VIM-2 inh conf 21
N=c1n(CCN2CCOCC2)c2ccccc2n1CC(=O)c1ccc(Cl)c(Cl)c1	none
CCc1ccc(N(CC(=O)N2CCN(Cc3ccccc3)CC2)S(C)(=O)=O)cc1	none
COc1cc(NC(=O)c2cc3c(Cl)nc4ccccc4c3s2)cc(OC)c1OC	none
